The test system of experiment [1] is Mus musculus. Description: Intraperitoneal dose required for antagonism of d-amphetamine lethality in grouped mice (GAL). It is filed as functional. The following applies: ip. In short, it runs like this: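 Mice housed in groups received drug intraperitoneally and were scored for protection against d-amphetamine-induced lethality. There were 5 to 10 animals per dose group. The ED50 was the dose protecting 50% of mice. 95% confidence limits came from Finney's arc-sine transformation method.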

Experiment [2] concerns Mus musculus. In words: Minimum effective dose was measured orally by antagonism of tetrabenazine-induced depression in mice(po); inact means compound is inactive. It is filed as functional, organism-based. A digest of the protocol:
(§1)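 Mice given tetrabenazine to induce depression; test agent given orally to look for antagonism of that depression. The value is the minimum effective dose. Each test group held 5 to 10 animals. The protocol is the same as in the group's earlier publications.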

Experiment [3] concerns Rattus norvegicus. Description: Estimated oral dose depressing motor activity by 50% in rats(po). The format is functional. A digest of the protocol: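 Rats dosed orally; spontaneous motor activity recorded. The value is the estimated dose that lowers motor activity by 50%. Each test group held 5 to 10 animals. The protocol is the same as in the authors' earlier reports.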

Experiment [4] concerns Mus musculus. In words: Minimum effective dose was measured orally by antagonism of tetrabenazine-induced depression in mice(po). The format is functional. The conditions noted are these: read-out: MED. In short, it runs like this: as §1
For experiment [5], the system named is Mus musculus. Description: Oral dose required for antagonism of d-amphetamine lethality in grouped mice (GAL). The format is functional. In short, it runs like this: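 Drug was given orally to grouped mice challenged with d-amphetamine, and survival (protection from lethality) was recorded. Each test group had 5 to 10 animals. The result is an ED50 with 95% confidence limits, calculated by the arc-sine transformation method of Finney.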

Here are results for seven molecules from ChEMBL document CHEMBL1121428, “Derivatives of 11-(1-piperazinyl)-5H-pyrrolo[2,1-c][1,4]benzodiazepine as central nervous system agents” (1980).

The structures appear in SMILES notation. Activity calls are given as the source filed them. The calls are words filed in the database; no cut-off is given here. Bounds are passed on as bounds.

As a reminder, the ED50 is the midpoint of the dose-response relation. Read a low ED50 as an effect at a small dose. On to `CN(C)CCCN1c2ccccc2Sc2ccc(Cl)cc21` [CHLORPROMAZINE], for which the ED50 in experiment [1] was determined as 0.6 mg/kg. Also, the MED result in experiment [2] is “inactive”. Besides, the MDD50 in experiment [3] was 2.4 mg/kg.
For `CN(C)CCCN1c2ccccc2CCc2ccccc21` [IMIPRAMINE], in experiment [4], the minimal effective dose was found to be 5 mg/kg. The MDD50 in experiment [3] was greater than 50 mg/kg.
Regarding `CN1CCN(C2=Nc3cc(Cl)ccc3Cn3cccc32)CC1`, the ED50 in experiment [1] came to 4 mg/kg. In addition, in experiment [2], the MED entry was “inactive”. In addition, the MDD50 in experiment [3] was 12 mg/kg.
In experiment [1], `CN1CCN(C2=Nc3ccc(Cl)cc3Cn3cccc32)CC1` had an ED50 of 16 mg/kg. Also, the MED result in experiment [2] was “inactive”. In addition, in experiment [3], the MDD50 was 50 mg/kg.
In turn, `CN1CCN(C2=Nc3ccccc3Cn3cccc32)CC1` yielded a 50% effective dose (ED50) in experiment [1] of 1 mg/kg. Besides, in experiment [2], the MED entry is “inactive”. Besides, the MDD50 in experiment [3] is 7 mg/kg.
As for `CN1CCN(C2=Nc3cc(Cl)ccc3Nc3ccccc32)CC1` [CLOZAPINE], it took a dose of 2.2 mg/kg to reach the 50% effect level in experiment [1] (ED50). In addition, the MED entry in experiment [2] was “inactive”. The MDD50 in experiment [3] was 21 mg/kg.
Take `c1ccc2c(c1)Cn1cccc1C(N1CCNCC1)=N2`: the minimal effective dose in experiment [4] came out at 3.1 mg/kg. The molecule also registered an ED50 in experiment [5] of 4.7 mg/kg.
